What all share (format): functional
One assay concerns Escherichia coli. Briefly: Minimum inhibitory concentration against Escherichia coli Vogel. The procedure, abridged: (§1)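 Standard microdilution method against a panel of five Gram-negative and five Gram-positive bacterial strains. The MIC (µg/mL) was recorded for each strain.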
The subject of another assay is Enterococcus faecalis. Kind of assay: Minimum inhibitory concentration against […] MGH-2. The procedure, abridged:
as §1

In another assay the test system is Enterobacter cloacae. Briefly: Minimum inhibitory concentration against […] MA-2646. Summed up: as §1
A further assay concerns Klebsiella pneumoniae. Briefly: Minimum inhibitory concentration against Klebsiella pneumoniae MGH-2. Summed up:
as §1

A further assay relates to Pseudomonas aeruginosa. Briefly: Minimum inhibitory concentration against Pseudomonas aeruginosa UI-18. The procedure, abridged: as §1
In a further assay the test system is Providencia rettgeri. Kind of assay: Minimum inhibitory concentration against Providencia rettgeri M-1771. Summed up:
as §1

A further assay concerns Streptococcus pneumoniae. Briefly: Minimum inhibitory concentration against Streptococcus pneumoniae SV-1. Summed up:
as §1

In assay [1] the test system is Staphylococcus aureus. Kind of assay: Minimum inhibitory concentration against Staphylococcus aureus H-228. The procedure, abridged: as §1
A further assay relates to Streptococcus pyogenes. Kind of assay: Minimum inhibitory concentration against Streptococcus pyogenes C-203. Summed up: as §1
The subject of assay [2] is Staphylococcus aureus. Kind of assay: Minimum inhibitory concentration against Staphylococcus aureus UC-76. The procedure, abridged:
as §1

Setting [3] is: Pseudomonas aeruginosa, read-out: MIC.
Setting [4] is: Escherichia coli, read-out: MIC.
Where [5] appears, read: Enterococcus faecalis, read-out: MIC.
Setting [6] is: Enterobacter cloacae, read-out: MIC.
Where [7] appears, read: Klebsiella pneumoniae, read-out: MIC.
[8] abbreviates: Providencia rettgeri, read-out: MIC.
Where [9] appears, read: Streptococcus pneumoniae, read-out: MIC.
The mark [10] stands for this setting: Staphylococcus aureus, read-out: MIC.
The mark [11] stands for this setting: Streptococcus pyogenes, read-out: MIC.

Values after ≈ are worked out from the molar mass of the structure shown.

Turning to `COc1ccccc1C1CN(c2nc3c(cc2F)c(=O)c(C(=O)O)cn3C2CC2)CC1N` (cis isomer), the minimum inhibitory concentration (MIC) against Escherichia coli was 0.8 µg/mL (≈ 1.82 µM); in the assay with Enterococcus faecalis, 0.8 µg/mL (≈ 1.82 µM); in the assay with Enterobacter cloacae, 0.8 µg/mL (≈ 1.82 µM); with Klebsiella pneumoniae, 1.6 µg/mL (≈ 3.65 µM); in the assay on Pseudomonas aeruginosa (setting [3]), greater than 3.1 µg/mL; in the assay on Providencia rettgeri, 3.1 µg/mL (≈ 7.07 µM). In addition, the MIC worked out at 0.8 µg/mL (≈ 1.82 µM) against Streptococcus pneumoniae, 0.4 µg/mL (≈ 0.912 µM) in the assay with Staphylococcus aureus [1], 1.6 µg/mL (≈ 3.65 µM) in the assay on Streptococcus pyogenes and 0.2 µg/mL (≈ 0.456 µM) against Staphylococcus aureus [2].

Take `CCOC(=O)C1CC1C1CN(c2cc3c(cc2F)c(=O)c(C(=O)O)cn3C2CC2)CC1N` (trans isomer): the MIC in the assay on Escherichia coli (setting [4]) turned out to be 0.2 µg/mL (≈ 0.451 µM); with Enterococcus faecalis (setting [5]), 0.8 µg/mL (≈ 1.8 µM); in the assay with Enterobacter cloacae (setting [6]) it was 0.2 µg/mL (≈ 0.451 µM); with Klebsiella pneumoniae (setting [7]), 0.4 µg/mL (≈ 0.902 µM); in the assay with Pseudomonas aeruginosa (setting [3]), 3.1 µg/mL (≈ 6.99 µM); in the assay on Providencia rettgeri (setting [8]) it was 0.8 µg/mL (≈ 1.8 µM). The MIC was determined as 0.8 µg/mL (≈ 1.8 µM) with Streptococcus pneumoniae (setting [9]), 1.6 µg/mL (≈ 3.61 µM) with Staphylococcus aureus [1] (setting [10]), 0.8 µg/mL (≈ 1.8 µM) in the assay with Streptococcus pyogenes (setting [11]) and 0.2 µg/mL (≈ 0.451 µM) in the assay with Staphylococcus aureus [2] (setting [10]).

Take `Nc1c(F)c(N2CC(N)C(c3ccc(F)cc3)C2)c(F)c2c1c(=O)c(C(=O)O)cn2C1CC1` (trans isomer): the MIC in the assay on Escherichia coli (setting [4]) was 0.1 µg/mL (≈ 0.218 µM); with Enterococcus faecalis (setting [5]) it was 0.1 µg/mL (≈ 0.218 µM); with Enterobacter cloacae (setting [6]), 0.1 µg/mL (≈ 0.218 µM); in the assay on Klebsiella pneumoniae (setting [7]), 0.1 µg/mL (≈ 0.218 µM); in the assay on Pseudomonas aeruginosa (setting [3]), 1.6 µg/mL (≈ 3.49 µM); with Providencia rettgeri (setting [8]), 0.2 µg/mL (≈ 0.436 µM). Besides, the MIC with Streptococcus pneumoniae (setting [9]) stood at 0.1 µg/mL (≈ 0.218 µM); with Staphylococcus aureus [1] (setting [10]), 0.025 µg/mL (≈ 0.0545 µM); in the assay with Streptococcus pyogenes (setting [11]), 0.1 µg/mL (≈ 0.218 µM); with Staphylococcus aureus [2] (setting [10]), 0.013 µg/mL (≈ 0.0284 µM).

With `NCC1CN(c2nc3c(cc2F)c(=O)c(C(=O)O)cn3C2CC2)CC1c1ccc(N)cc1` (trans isomer), the MIC against Escherichia coli amounted to 0.2 µg/mL (≈ 0.457 µM); in the assay with Enterococcus faecalis, 0.1 µg/mL (≈ 0.229 µM); with Enterobacter cloacae, 0.2 µg/mL (≈ 0.457 µM); in the assay with Klebsiella pneumoniae, 0.2 µg/mL (≈ 0.457 µM); against Pseudomonas aeruginosa, 1.6 µg/mL (≈ 3.66 µM); in the assay with Providencia rettgeri it was 0.4 µg/mL (≈ 0.914 µM). Also, the MIC against Streptococcus pneumoniae was determined as 0.05 µg/mL (≈ 0.114 µM); with Staphylococcus aureus [1], 0.4 µg/mL (≈ 0.914 µM); in the assay on Streptococcus pyogenes, 0.05 µg/mL (≈ 0.114 µM); in the assay on Staphylococcus aureus [2] it was 0.05 µg/mL (≈ 0.114 µM).

On to `NCC1CN(c2c(F)c(N)c3c(=O)c(C(=O)O)cn(C4CC4)c3c2F)CC1c1ccc(N)cc1` (trans isomer), for which the MIC in the assay on Escherichia coli (setting [4]) came to 0.1 µg/mL (≈ 0.213 µM); in the assay on Enterococcus faecalis (setting [5]), 0.025 µg/mL (≈ 0.0532 µM); in the assay on Enterobacter cloacae (setting [6]), 0.1 µg/mL (≈ 0.213 µM); in the assay on Klebsiella pneumoniae (setting [7]), 0.2 µg/mL (≈ 0.426 µM); with Pseudomonas aeruginosa (setting [3]), 0.8 µg/mL (≈ 1.7 µM); in the assay on Providencia rettgeri (setting [8]), 0.2 µg/mL (≈ 0.426 µM). In addition, the MIC with Streptococcus pneumoniae (setting [9]) worked out at 0.013 µg/mL (≈ 0.0277 µM); with Staphylococcus aureus [1] (setting [10]), 0.025 µg/mL (≈ 0.0532 µM); with Streptococcus pyogenes (setting [11]), 0.025 µg/mL (≈ 0.0532 µM); with Staphylococcus aureus [2] (setting [10]) it was 0.006 µg/mL (≈ 0.0128 µM).

For the compound `CCOC(=O)C1CC1C1CN(c2nc3c(cc2F)c(=O)c(C(=O)O)cn3C2CC2)CC1N` (trans isomer), the MIC in the assay with Escherichia coli (setting [4]) was found to be 1.6 µg/mL (≈ 3.6 µM); with Enterococcus faecalis (setting [5]), 1.6 µg/mL (≈ 3.6 µM); in the assay on Enterobacter cloacae (setting [6]) it was 1.6 µg/mL (≈ 3.6 µM); in the assay with Klebsiella pneumoniae (setting [7]), 3.1 µg/mL (≈ 6.97 µM); with Pseudomonas aeruginosa (setting [3]), 2.5 µg/mL (≈ 5.62 µM); in the assay on Providencia rettgeri (setting [8]) it was 6.3 µg/mL (≈ 14.2 µM). Further, the MIC with Streptococcus pneumoniae (setting [9]) came out at 1.6 µg/mL (≈ 3.6 µM); in the assay with Staphylococcus aureus [1] (setting [10]), 1.6 µg/mL (≈ 3.6 µM); in the assay with Streptococcus pyogenes (setting [11]) it was 1.6 µg/mL (≈ 3.6 µM); in the assay on Staphylococcus aureus [2] (setting [10]) it was 0.4 µg/mL (≈ 0.9 µM).

On to `COC(=O)c1ccc(C2CN(c3c(F)cc4c(=O)c(C(=O)O)cn(C5CC5)c4c3F)CC2N)cc1` (stereo not given), for which the MIC turned out to be 0.4 µg/mL (≈ 0.827 µM) with Escherichia coli (setting [4]); 0.4 µg/mL (≈ 0.827 µM) with Enterococcus faecalis (setting [5]); 0.4 µg/mL (≈ 0.827 µM) in the assay on Enterobacter cloacae (setting [6]); 0.8 µg/mL (≈ 1.65 µM) in the assay on Klebsiella pneumoniae (setting [7]); 3.1 µg/mL (≈ 6.41 µM) in the assay on Pseudomonas aeruginosa (setting [3]); 1.6 µg/mL (≈ 3.31 µM) with Providencia rettgeri (setting [8]). Further, the MIC turned out to be 0.4 µg/mL (≈ 0.827 µM) with Streptococcus pneumoniae (setting [9]), 0.1 µg/mL (≈ 0.207 µM) in the assay on Staphylococcus aureus [1] (setting [10]), 0.4 µg/mL (≈ 0.827 µM) with Streptococcus pyogenes (setting [11]) and 0.05 µg/mL (≈ 0.103 µM) with Staphylococcus aureus [2] (setting [10]).

Consider `NCc1cccc(C2CN(c3nc4c(cc3F)c(=O)c(C(=O)O)cn4C3CC3)CC2CN)c1` (trans isomer), for which the MIC in the assay on Escherichia coli (setting [4]) was 3.1 µg/mL (≈ 6.87 µM); in the assay with Enterococcus faecalis (setting [5]), 1.6 µg/mL (≈ 3.54 µM); in the assay with Enterobacter cloacae (setting [6]) it was 3.1 µg/mL (≈ 6.87 µM); with Klebsiella pneumoniae (setting [7]) it was 3.1 µg/mL (≈ 6.87 µM); in the assay with Pseudomonas aeruginosa (setting [3]), 12.5 µg/mL (≈ 27.7 µM); in the assay with Providencia rettgeri (setting [8]) it was 6.3 µg/mL (≈ 14 µM). Further, the MIC in the assay on Streptococcus pneumoniae (setting [9]) was determined as 0.8 µg/mL (≈ 1.77 µM); with Staphylococcus aureus [1] (setting [10]), 3.1 µg/mL (≈ 6.87 µM); with Streptococcus pyogenes (setting [11]) it was 0.2 µg/mL (≈ 0.443 µM); in the assay with Staphylococcus aureus [2] (setting [10]) it was 0.8 µg/mL (≈ 1.77 µM).

`NCc1cccc(C2CN(c3nc4c(cc3F)c(=O)c(C(=O)O)cn4C3CC3)CC2N)c1` (trans isomer): the MIC in the assay on Escherichia coli (setting [4]) came out at 0.8 µg/mL (≈ 1.83 µM); in the assay on Enterococcus faecalis (setting [5]), 0.8 µg/mL (≈ 1.83 µM); with Enterobacter cloacae (setting [6]) it was 0.8 µg/mL (≈ 1.83 µM); in the assay with Klebsiella pneumoniae (setting [7]), 0.8 µg/mL (≈ 1.83 µM); in the assay on Pseudomonas aeruginosa (setting [3]), 3.1 µg/mL (≈ 7.09 µM); in the assay with Providencia rettgeri (setting [8]), 1.6 µg/mL (≈ 3.66 µM). Further, the MIC in the assay with Streptococcus pneumoniae (setting [9]) amounted to 0.2 µg/mL (≈ 0.457 µM); in the assay on Staphylococcus aureus [1] (setting [10]), 3.1 µg/mL (≈ 7.09 µM); in the assay on Streptococcus pyogenes (setting [11]), 0.2 µg/mL (≈ 0.457 µM); with Staphylococcus aureus [2] (setting [10]), 0.4 µg/mL (≈ 0.914 µM).

The record behind these values is ChEMBL document CHEMBL1126564, “Synthesis and antimicrobial evaluation of a series of 7-[3-amino (or aminomethyl)-4-aryl (or cyclopropyl)-1-pyrrolidinyl]-4-quinolone- and -1,8-naphthyridone-3-carboxylic acids” (1993).
